The values below come from ChEMBL document CHEMBL1129299, “Synthesis and antitumor evaluation of a highly potent cytotoxic DNA cross-linking polyamine analogue, 1,12-diaziridinyl-4,9-diazadodecane” (1996).

Structures are written as SMILES.

Experiment [1] concerns Mus musculus. Description: Net log cell kill is an estimate of the number of cells that are killed by the compound was calculated at dose of 10 mg/kg on days 1,5,9. The format is functional.
In experiment [2] the test system is Mus musculus. Description: Percent increase in life span was calculated by administering intraperitoneally the compound dose of 10 mg/kg on days 1,5 and 9. The note with it: ip.
In experiment [3] the test system is Mus musculus. The experiment can be described thus: In vivo antitumor studies were carried out on mice bearing L1210 murine leukemia cells, by administering intraperitoneally the compound dose of 10 mg/kg on days 1,5 and 9. The note with it: route intraperitoneal.
In experiment [4] the test system is Mus musculus. The experiment can be described thus: Net log cell kill is an estimate of the number of cells that are killed by the compound was calculated at dose of 2.7 mg/kg on days 1. The class given is functional. An outline of the steps:
(§1)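 Net log cell kill in female CD2F1 mice given ip L1210 (1 × 10^5 cells, day 0) and iv tail-vein drug from day 1. It was calculated from treated-minus-control median day of death, less treatment duration, relative to tumor doubling time. Doubling time came from median days of death in titration groups of 10 mice implanted with 1 × 10^4 to 1 × 10^6 cells.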

Experiment [5] has as its system Mus musculus. Description: Net log cell kill is an estimate of the number of cells that are killed by the compound was calculated at dose of 1.8 mg/kg on days 1. The class given is functional. An outline of the steps:
as §1

Experiment [6] relates to Mus musculus. The experiment can be described thus: Net log cell kill is an estimate of the number of cells that are killed by the compound was calculated at dose of 1.8 mg/kg on days 1,2. The class given is functional. An outline of the steps: as §1
For experiment [7], the system named is Mus musculus. The experiment can be described thus: Net log cell kill is an estimate of the number of cells that are killed by the compound was calculated at dose of 1.8 mg/kg on days 1,5,9. The format is functional. An outline of the steps:
as §1

For experiment [8], the system named is Mus musculus. The experiment can be described thus: In vivo antitumor studies were carried out on mice bearing L1210 murine leukemia cells, by administering intravenously the compound dose of 4.0 mg/kg on days 1. The format is functional. The note with it: route intravenous. A digest of the protocol: (§2)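 Female CD2F1 mice (12-week-old, five per group) given 1 × 10^5 L1210 ascites cells ip on day 0; cells were first passaged ip in DBA/2 mice. From day 1, freshly made drug in 25 mM sodium phosphate pH 7.4 was given iv by tail vein at 0.01 mL/g. Mean survival days were compared with untreated mice by ANOVA and Newman-Keuls.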

Experiment [9] relates to Mus musculus. The experiment can be described thus: Percent increase in life span was calculated by administering intravenously the compound dose of 1.8 mg/kg on days 1,5 and 9. The format is functional. The following applies: route intravenous. An outline of the steps: (§3)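 CD2F1 female mice bore ip L1210 (1 × 10^5 cells/mouse, day 0). Tail-vein iv dosing in 25 mM phosphate buffer pH 7.4 began on day 1. Percent increase in life span was calculated as (T − C)/C × 100, with T and C the median days of death for the treated and untreated groups.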

For experiment [10], the system named is Mus musculus. The experiment can be described thus: Percent increase in life span was calculated by administering intravenously the compound dose of 1.8 mg/kg on days 1,8. The class given is functional. The note with it: route intravenous. An outline of the steps: as §3
Experiment [11] concerns Mus musculus. Description: Percent increase in life span was calculated by administering intravenously the compound dose of 2.7 mg/kg on days 1. The format is functional. The note with it: route intravenous. A digest of the protocol: as §3
Experiment [12] relates to Mus musculus. The experiment can be described thus: Percent increase in life span was calculated by administering intravenously the compound dose of 2.7 mg/kg on days 1,2. The format is functional. The following applies: route intravenous. An outline of the steps:
as §3

The subject of experiment [13] is Mus musculus. Description: Percent increase in life span was calculated by administering intravenously the compound dose of 2.7 mg/kg on days 1,5 and 9. The format is functional. The following applies: route intravenous. An outline of the steps: as §3
For experiment [14], the system named is Mus musculus. Description: Percent increase in life span was calculated by administering intravenously the compound dose of 2.7 mg/kg on days 1,8. The format is functional. The note with it: route intravenous. A digest of the protocol: as §3
The subject of experiment [15] is Mus musculus. Description: Percent increase in life span was calculated by administering intravenously the compound dose of 4.0 mg/kg on days 1. The note with it: route intravenous. The class given is functional. A digest of the protocol: as §3
Experiment [16] has as its system Mus musculus. The experiment can be described thus: Percent increase in life span was calculated by administering intravenously the compound dose of 4.0 mg/kg on days 1,5 and 9. The note with it: route intravenous. The format is functional. An outline of the steps: as §3
For experiment [17], the system named is Mus musculus. Description: Percent increase in life span was calculated by administering intravenously the compound dose of 4.0 mg/kg on days 1,8. The format is functional. The following applies: route intravenous. A digest of the protocol:
as §3

Experiment [18] relates to Mus musculus. Description: Percent increase in life span was calculated by administering intravenously the compound dose of 1.8 mg/kg on days 1. The format is functional. The note with it: route intravenous. A digest of the protocol:
as §3

Experiment [19] deals with Mus musculus. The experiment can be described thus: Percent increase in life span was calculated by administering intravenously the compound dose of 1.8 mg/kg on days 1,2. The class given is functional. The note with it: route intravenous. A digest of the protocol:
as §3

Experiment [20] deals with Mus musculus. The experiment can be described thus: Net log cell kill is an estimate of the number of cells that are killed by the compound was calculated at dose of 2.7 mg/kg on days 1,2. The class given is functional. A digest of the protocol:
as §1

For experiment [21], the system named is Mus musculus. The experiment can be described thus: Net log cell kill is an estimate of the number of cells that are killed by the compound was calculated at dose of 2.7 mg/kg on days 1,5,9. The class given is functional. An outline of the steps: as §1
Experiment [22] has as its system Mus musculus. Description: Net log cell kill is an estimate of the number of cells that are killed by the compound was calculated at dose of 2.7 mg/kg on days 1,8. The format is functional. A digest of the protocol: as §1
In experiment [23] the test system is Mus musculus. Description: Net log cell kill is an estimate of the number of cells that are killed by the compound was calculated at dose of 4.0 mg/kg on days 1. The class given is functional. A digest of the protocol:
as §1

The subject of experiment [24] is Mus musculus. Description: Net log cell kill is an estimate of the number of cells that are killed by the compound was calculated at dose of 4.0 mg/kg on days 1,8. The format is functional. An outline of the steps: as §1
In experiment [25] the test system is Mus musculus. The experiment can be described thus: In vivo antitumor studies were carried out on mice bearing L1210 murine leukemia cells, by administering intravenously the compound dose of 1.8 mg/kg on days 1. The class given is functional. The following applies: route intravenous. A digest of the protocol:
as §2

Experiment [26] deals with Mus musculus. The experiment can be described thus: In vivo antitumor studies were carried out on mice bearing L1210 murine leukemia cells, by administering intravenously the compound dose of 1.8 mg/kg on days 1,2. The note with it: route intravenous. The class given is functional. An outline of the steps:
as §2

For experiment [27], the system named is Mus musculus. Description: In vivo antitumor studies were carried out on mice bearing L1210 murine leukemia cells, by administering intravenously the compound dose of 1.8 mg/kg on days 1,5 and 9. The class given is functional. The following applies: route intravenous. A digest of the protocol: as §2
Experiment [28] deals with Mus musculus. Description: In vivo antitumor studies were carried out on mice bearing L1210 murine leukemia cells, by administering intravenously the compound dose of 1.8 mg/kg on days 1,8. The class given is functional. The note with it: route intravenous. A digest of the protocol: as §2
The subject of experiment [29] is Mus musculus. The experiment can be described thus: In vivo antitumor studies were carried out on mice bearing L1210 murine leukemia cells, by administering intravenously the compound dose of 2.7 mg/kg on days 1. The class given is functional. The note with it: route intravenous. An outline of the steps: as §2
Experiment [30] has as its system Mus musculus. Description: In vivo antitumor studies were carried out on mice bearing L1210 murine leukemia cells, by administering intravenously the compound dose of 2.7 mg/kg on days 1,2. The class given is functional. The note with it: route intravenous. A digest of the protocol: as §2
The subject of experiment [31] is Mus musculus. Description: In vivo antitumor studies were carried out on mice bearing L1210 murine leukemia cells, by administering intravenously the compound dose of 2.7 mg/kg on days 1,5 and 9. The class given is functional. The note with it: route intravenous. A digest of the protocol:
as §2

The test system of experiment [32] is Mus musculus. Description: In vivo antitumor studies were carried out on mice bearing L1210 murine leukemia cells, by administering intravenously the compound dose of 4.0 mg/kg on days 1,2. The format is functional. The note with it: route intravenous. An outline of the steps: as §2
For experiment [33], the system named is Mus musculus. Description: In vivo antitumor studies were carried out on mice bearing L1210 murine leukemia cells, by administering intravenously the compound dose of 4.0 mg/kg on days 1,5 and 9. The format is functional. The following applies: route intravenous. An outline of the steps: as §2
For experiment [34], the system named is Mus musculus. Description: In vivo antitumor studies were carried out on mice bearing L1210 murine leukemia cells, by administering intravenously the compound dose of 4.0 mg/kg on days 1,8. The class given is functional. The following applies: route intravenous. An outline of the steps: as §2
Experiment [35] has as its system Mus musculus. Description: In vivo antitumor studies were carried out on mice bearing L1210 murine leukemia cells, by administering intravenously the compound dose of 6.0 mg/kg on days 1. The class given is functional. The note with it: route intravenous. A digest of the protocol:
as §2

Experiment [36] has as its system Mus musculus. The experiment can be described thus: In vivo antitumor studies were carried out on mice bearing L1210 murine leukemia cells, by administering intravenously the compound dose of 2.7 mg/kg on days 1,8. The class given is functional. The note with it: route intravenous. An outline of the steps: as §2

Turning to `S=P(N1CC1)(N1CC1)N1CC1` [THIOTEPA], the NLCK with Mus musculus [1] is listed as 1. The increase in life span (ILS) at 10 mg/kg with Mus musculus [2] is 114%. In addition, the Mean survival in the experiment on Mus musculus [3] came out at 15.3 days.

As to `C(CCNCCCN1CC1)CNCCCN1CC1`, the NLCK in the experiment on Mus musculus [4] is listed as 3; in the experiment on Mus musculus [5] it was 4; with Mus musculus [6], 6; in the experiment with Mus musculus [7], 2; with Mus musculus [20], 6; in the experiment with Mus musculus [21], 4. In addition, the NLCK is 2 in the experiment on Mus musculus [22], 4 with Mus musculus [23] and 4 in the experiment with Mus musculus [24]. In addition, the Life span in the experiment with Mus musculus [8] was determined as 11 days. Moreover, the ILS at 1.8 mg/kg with Mus musculus [9] was 143%; in the experiment on Mus musculus [10] it was 86%; in the experiment with Mus musculus [18], 57%; with Mus musculus [19], 100%. The ILS at 2.7 mg/kg in the experiment on Mus musculus [11] is 42%; in the experiment on Mus musculus [12], 100%; in the experiment on Mus musculus [13] it was 171%; with Mus musculus [14], 129%. Besides, the ILS at 4 mg/kg in the experiment with Mus musculus [15] is 57%; in the experiment with Mus musculus [16], 14%; with Mus musculus [17] it was 157%. Also, the Mean survival was 10.8 days with Mus musculus [25]; 14.8 days in the experiment with Mus musculus [26]; 17.4 days in the experiment with Mus musculus [27]; 12.6 days in the experiment on Mus musculus [28]; 10.4 days in the experiment with Mus musculus [29]; 13.2 days in the experiment on Mus musculus [30]. In addition, the Mean survival with Mus musculus [31] was 18.8 days; with Mus musculus [32], 5.4 days; in the experiment with Mus musculus [33] it was 11 days; in the experiment on Mus musculus [34], 17.2 days; with Mus musculus [35] it was 6.8 days; in the experiment with Mus musculus [36], 15.2 days.

Broadly, the ILS is the gain in survival time of treated over control animals, in per cent.
